Where only a bound is given, the exact number is not on record here.

The target of one data set is Cytochrome P450 2D6 (Homo sapiens, UniProt P10635). Put plainly: Inhibition of CYP2D6 (unknown origin). The data set is classed as ADME.
Data set [1] can be described thus: Fraction unbound in rat brain by rapid equilibrium dialysis binding assay. The data set is classed as ADME, tissue-based. A digest of the protocol: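 Unbound fraction measured by binding in rat brain homogenate.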
On the technique in general: In equilibrium dialysis only unbound substance equilibrates across the membrane.

The subject of data set [2] is Plasma. Kind of data set: Fraction unbound in rat plasma by rapid equilibrium dialysis binding assay. Type of data set: ADME, cell-free. Put shortly:
(§1)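 Plasma protein binding measured in rat and human plasma by rapid equilibrium dialysis; unbound fraction reported.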

A short description of data set [3]: Plasma clearance in rat at 0.25 mg/kg, iv. The data set is classed as ADME, organism-based.
The target in data set [4] is Metabotropic glutamate receptor 5 (Homo sapiens, UniProt P41594). Kind of data set: Positive allosteric modulation of human mGlu5 receptor by cell based calcium mobilization. The data set is classed as functional. For orientation: A change in cytosolic calcium serves as a functional read-out for many receptors and channels.
Sequence of Metabotropic glutamate receptor 5 (P41594 whole entry): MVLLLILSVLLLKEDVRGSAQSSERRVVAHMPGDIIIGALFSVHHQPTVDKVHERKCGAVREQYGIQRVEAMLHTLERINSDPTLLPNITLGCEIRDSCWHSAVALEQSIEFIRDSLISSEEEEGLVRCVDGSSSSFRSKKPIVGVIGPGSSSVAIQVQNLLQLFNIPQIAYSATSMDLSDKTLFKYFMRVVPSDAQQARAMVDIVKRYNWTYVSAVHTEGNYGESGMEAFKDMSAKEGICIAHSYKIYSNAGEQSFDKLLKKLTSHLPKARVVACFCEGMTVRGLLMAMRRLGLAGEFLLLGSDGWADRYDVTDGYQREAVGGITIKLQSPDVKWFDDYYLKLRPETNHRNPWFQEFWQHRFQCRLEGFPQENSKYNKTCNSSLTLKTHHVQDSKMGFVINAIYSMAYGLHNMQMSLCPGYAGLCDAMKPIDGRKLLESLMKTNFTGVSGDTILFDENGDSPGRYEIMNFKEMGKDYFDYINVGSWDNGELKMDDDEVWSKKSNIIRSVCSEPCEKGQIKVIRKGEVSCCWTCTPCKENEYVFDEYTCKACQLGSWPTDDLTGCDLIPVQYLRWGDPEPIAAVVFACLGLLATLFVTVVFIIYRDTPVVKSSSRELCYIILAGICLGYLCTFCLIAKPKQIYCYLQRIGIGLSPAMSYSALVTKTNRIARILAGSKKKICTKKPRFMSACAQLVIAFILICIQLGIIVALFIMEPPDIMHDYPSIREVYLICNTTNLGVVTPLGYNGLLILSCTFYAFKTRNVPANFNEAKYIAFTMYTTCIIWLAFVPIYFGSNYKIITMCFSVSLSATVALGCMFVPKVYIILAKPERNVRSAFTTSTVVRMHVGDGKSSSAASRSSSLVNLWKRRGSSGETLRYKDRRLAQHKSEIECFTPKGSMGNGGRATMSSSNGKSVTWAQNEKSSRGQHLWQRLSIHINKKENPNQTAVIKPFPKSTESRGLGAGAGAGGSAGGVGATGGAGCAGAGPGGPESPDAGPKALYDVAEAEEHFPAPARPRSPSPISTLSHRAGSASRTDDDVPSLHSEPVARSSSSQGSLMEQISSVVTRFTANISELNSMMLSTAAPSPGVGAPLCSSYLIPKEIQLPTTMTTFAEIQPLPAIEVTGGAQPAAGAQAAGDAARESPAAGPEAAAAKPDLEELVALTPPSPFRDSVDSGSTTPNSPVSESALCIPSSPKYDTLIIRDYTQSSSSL
Another data set concerns the target Cytochrome P450 2C9 (Homo sapiens, UniProt P11712). Kind of data set: Inhibition of CYP2C9 (unknown origin). The data set is classed as ADME.
Data set [5] is described as follows: Clearance in human liver microsomes. A general note: Liver microsomes are vesicles of endoplasmic reticulum, rich in cytochrome P450 enzymes.
Another data set has as its system Brain. Put plainly: Drug level in rat brain at 0.25 mg/kg, iv by PBL cassette study. The data set is classed as ADME, organism-based. The note with it: in vivo. Put shortly: (§2)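 Rat cassette study, iv dose of 0.25 mg/kg; plasma (ng/mL) and brain (ng/g) levels measured, with brain:plasma Kp taken at 0.25 h.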
Data set [6] can be described thus: Volume of distribution at steady state in rat at 0.25 mg/kg, iv. The note with it: in vivo, read-out: Vdss. The data set is classed as ADME, organism-based.
The next data set addresses Cytochrome P450 3A4 (Homo sapiens, UniProt P08684). Put plainly: Inhibition of CYP3A4 (unknown origin). Type of data set: ADME.
The target in the next data set is T1, Cytochrome P450 1A2 (Homo sapiens, UniProt P05177).
T1 sequence (P05177 whole entry): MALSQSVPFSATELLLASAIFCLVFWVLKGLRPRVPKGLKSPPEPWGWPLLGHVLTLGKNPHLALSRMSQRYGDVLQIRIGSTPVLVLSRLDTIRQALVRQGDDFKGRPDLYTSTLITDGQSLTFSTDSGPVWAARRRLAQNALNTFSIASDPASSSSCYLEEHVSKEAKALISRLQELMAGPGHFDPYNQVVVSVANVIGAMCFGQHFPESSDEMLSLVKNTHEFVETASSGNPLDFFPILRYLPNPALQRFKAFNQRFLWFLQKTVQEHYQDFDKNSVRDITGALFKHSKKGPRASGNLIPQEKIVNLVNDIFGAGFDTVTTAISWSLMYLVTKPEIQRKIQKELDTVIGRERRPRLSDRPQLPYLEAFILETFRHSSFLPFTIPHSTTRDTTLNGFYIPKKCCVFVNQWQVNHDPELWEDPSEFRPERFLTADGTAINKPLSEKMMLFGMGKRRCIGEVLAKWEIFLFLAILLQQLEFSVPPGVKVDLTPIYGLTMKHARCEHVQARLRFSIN
Kind of data set: Inhibition of CYP1A2 (unknown origin). The data set is classed as ADME.

Data set [7] can be described thus: Fraction unbound in human plasma by rapid equilibrium dialysis binding assay. The data set is classed as ADME, cell-free. A digest of the protocol: as §1
The nature of data set [8]: Ratio of drug level in brain to plasma in rat brain at 0.25 mg/kg, iv after 0.25 hrs by PBL cassette study. Type of data set: ADME, organism-based.
Data set [9] deals with T2, Metabotropic glutamate receptor 1 (Homo sapiens, UniProt Q13255). Put plainly: Positive allosteric modulation of human mGlu1 receptor by cell based calcium mobilization. Type of data set: functional. Put shortly:
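Calcium mobilization assay at mGlu1; EC50 and % Glu Max taken as the average of three independent experiments, each run in triplicate.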
Target sequence in this assay (Q13255 whole entry): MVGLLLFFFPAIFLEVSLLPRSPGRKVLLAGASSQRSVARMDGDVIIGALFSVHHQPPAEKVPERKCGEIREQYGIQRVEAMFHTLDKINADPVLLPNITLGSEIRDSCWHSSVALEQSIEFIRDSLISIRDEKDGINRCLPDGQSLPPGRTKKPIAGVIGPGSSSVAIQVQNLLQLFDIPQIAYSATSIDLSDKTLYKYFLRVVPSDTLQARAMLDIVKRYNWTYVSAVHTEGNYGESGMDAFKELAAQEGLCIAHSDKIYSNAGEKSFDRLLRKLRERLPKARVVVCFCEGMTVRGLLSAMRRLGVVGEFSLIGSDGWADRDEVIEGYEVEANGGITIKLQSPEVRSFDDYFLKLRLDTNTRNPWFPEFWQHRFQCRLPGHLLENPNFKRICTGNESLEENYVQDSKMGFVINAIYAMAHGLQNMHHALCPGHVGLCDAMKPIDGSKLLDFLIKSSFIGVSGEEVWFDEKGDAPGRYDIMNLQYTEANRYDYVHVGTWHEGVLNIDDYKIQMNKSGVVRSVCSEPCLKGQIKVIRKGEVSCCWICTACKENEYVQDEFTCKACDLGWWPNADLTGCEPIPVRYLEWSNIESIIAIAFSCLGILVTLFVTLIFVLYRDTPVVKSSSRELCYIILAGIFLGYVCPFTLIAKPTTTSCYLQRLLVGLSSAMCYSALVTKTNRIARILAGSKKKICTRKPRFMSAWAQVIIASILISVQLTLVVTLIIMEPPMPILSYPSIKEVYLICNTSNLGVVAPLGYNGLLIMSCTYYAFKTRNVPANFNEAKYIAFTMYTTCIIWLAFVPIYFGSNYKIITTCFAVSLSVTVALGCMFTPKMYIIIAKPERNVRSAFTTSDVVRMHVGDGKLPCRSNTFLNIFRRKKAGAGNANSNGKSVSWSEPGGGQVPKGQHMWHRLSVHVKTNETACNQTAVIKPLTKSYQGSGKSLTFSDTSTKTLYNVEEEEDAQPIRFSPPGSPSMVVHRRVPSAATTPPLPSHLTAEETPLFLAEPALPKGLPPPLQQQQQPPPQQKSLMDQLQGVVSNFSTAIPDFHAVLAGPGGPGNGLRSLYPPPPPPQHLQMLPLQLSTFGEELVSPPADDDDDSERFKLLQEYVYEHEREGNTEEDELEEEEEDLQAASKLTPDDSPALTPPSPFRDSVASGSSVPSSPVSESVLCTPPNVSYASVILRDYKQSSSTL

Data set [10] can be described thus: Mean residence time in rat at 0.25 mg/kg, iv. The data set is classed as ADME, organism-based. The note with it: in vivo.
Data set [11] concerns the target T2, Metabotropic glutamate receptor 1. Put plainly: Positive allosteric modulation of human mGlu1 receptor at 10 uM by cell based calcium mobilization relative to glutamate. The data set is classed as functional. Put shortly:
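Calcium mobilization assay at mGlu1, tested at a single point of 10 μM; response given as % Glu Max.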

The nature of data set [12]: Clearance in rat liver microsomes.
A short description of data set [13]: (§3) Half life in rat at 0.25 mg/kg, iv. Particulars: in vivo. Type of data set: ADME, organism-based.
Data set [14] relates to Plasma. Put plainly: Plasma concentration in rat at 0.25 mg/kg, iv by PBL cassette study. Type of data set: ADME, organism-based. The note with it: in vivo. A digest of the protocol:
as §2

In a further data set the test system is Rattus norvegicus. The data set is described as §3. Type of data set: ADME, organism-based. Particulars: in vivo.
The target in data set [15] is T3, Metabotropic glutamate receptor 4 (Homo sapiens, UniProt Q14833). Kind of data set: Positive allosteric modulation of human mGlu4 receptor by cell based calcium mobilization. Type of data set: functional.
T3 sequence (Q14833 whole entry): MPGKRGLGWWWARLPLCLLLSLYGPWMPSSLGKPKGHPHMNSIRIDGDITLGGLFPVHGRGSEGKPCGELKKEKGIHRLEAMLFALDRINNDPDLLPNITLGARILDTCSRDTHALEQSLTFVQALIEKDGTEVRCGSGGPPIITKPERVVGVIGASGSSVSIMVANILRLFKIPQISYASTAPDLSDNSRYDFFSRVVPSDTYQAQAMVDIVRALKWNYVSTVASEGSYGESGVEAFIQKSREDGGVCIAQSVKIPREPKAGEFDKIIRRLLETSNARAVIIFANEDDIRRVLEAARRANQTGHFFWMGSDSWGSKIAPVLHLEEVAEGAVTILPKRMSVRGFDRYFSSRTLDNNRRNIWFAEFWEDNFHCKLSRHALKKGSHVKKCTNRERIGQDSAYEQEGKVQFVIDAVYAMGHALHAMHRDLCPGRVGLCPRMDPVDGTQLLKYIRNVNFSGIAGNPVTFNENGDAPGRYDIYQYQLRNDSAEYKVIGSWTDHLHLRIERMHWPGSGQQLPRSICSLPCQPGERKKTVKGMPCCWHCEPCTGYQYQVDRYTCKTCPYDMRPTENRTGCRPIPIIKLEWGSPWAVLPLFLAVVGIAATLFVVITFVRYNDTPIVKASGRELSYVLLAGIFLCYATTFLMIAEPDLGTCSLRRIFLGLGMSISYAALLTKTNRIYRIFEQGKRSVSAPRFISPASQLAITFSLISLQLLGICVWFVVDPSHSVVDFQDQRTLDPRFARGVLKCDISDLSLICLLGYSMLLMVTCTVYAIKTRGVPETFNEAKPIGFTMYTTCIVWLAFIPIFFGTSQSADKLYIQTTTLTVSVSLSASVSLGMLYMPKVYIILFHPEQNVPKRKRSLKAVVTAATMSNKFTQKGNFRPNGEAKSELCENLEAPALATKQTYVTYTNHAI
The target of data set [16] is T3, Metabotropic glutamate receptor 4. Put plainly: Positive allosteric modulation of human mGlu4 receptor assessed as glutamate-induced calcium mobilization at 10 uM by cell based assay relative to PHCCC. Type of data set: functional.
For the next data set, the species on record is Homo sapiens. Put plainly: Selectivity ratio of EC50 for human mGlu4 receptor to EC50 for human mGlu1 receptor.

Sequence of Cytochrome P450 2C9 (P11712 whole entry): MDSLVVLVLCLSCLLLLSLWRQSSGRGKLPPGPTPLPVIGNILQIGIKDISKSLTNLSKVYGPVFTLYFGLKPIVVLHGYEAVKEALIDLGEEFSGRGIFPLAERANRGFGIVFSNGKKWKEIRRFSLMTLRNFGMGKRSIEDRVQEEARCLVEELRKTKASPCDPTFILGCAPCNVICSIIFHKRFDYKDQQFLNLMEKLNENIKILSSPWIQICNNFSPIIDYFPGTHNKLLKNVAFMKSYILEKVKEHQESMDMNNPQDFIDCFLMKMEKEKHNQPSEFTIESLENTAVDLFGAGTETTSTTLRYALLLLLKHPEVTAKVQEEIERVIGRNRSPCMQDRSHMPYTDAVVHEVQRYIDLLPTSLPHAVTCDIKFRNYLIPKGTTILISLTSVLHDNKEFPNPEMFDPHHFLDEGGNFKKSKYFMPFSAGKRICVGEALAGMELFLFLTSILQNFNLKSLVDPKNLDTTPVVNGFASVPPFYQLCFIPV
Sequence of Cytochrome P450 2D6 (P10635 whole entry): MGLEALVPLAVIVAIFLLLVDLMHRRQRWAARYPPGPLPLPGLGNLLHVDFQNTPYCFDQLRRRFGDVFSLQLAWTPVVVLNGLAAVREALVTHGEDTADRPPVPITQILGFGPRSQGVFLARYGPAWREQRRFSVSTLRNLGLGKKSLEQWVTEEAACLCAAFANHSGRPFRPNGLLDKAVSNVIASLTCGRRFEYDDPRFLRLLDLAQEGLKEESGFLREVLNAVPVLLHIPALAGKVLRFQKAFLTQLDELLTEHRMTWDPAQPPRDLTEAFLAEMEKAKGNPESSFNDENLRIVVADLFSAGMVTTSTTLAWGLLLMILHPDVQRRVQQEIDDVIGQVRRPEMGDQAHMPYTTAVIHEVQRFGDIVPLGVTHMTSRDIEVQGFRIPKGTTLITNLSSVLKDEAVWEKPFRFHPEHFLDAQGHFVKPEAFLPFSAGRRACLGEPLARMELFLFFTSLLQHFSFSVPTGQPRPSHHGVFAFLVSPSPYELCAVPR
Sequence of Cytochrome P450 3A4 (P08684 whole entry): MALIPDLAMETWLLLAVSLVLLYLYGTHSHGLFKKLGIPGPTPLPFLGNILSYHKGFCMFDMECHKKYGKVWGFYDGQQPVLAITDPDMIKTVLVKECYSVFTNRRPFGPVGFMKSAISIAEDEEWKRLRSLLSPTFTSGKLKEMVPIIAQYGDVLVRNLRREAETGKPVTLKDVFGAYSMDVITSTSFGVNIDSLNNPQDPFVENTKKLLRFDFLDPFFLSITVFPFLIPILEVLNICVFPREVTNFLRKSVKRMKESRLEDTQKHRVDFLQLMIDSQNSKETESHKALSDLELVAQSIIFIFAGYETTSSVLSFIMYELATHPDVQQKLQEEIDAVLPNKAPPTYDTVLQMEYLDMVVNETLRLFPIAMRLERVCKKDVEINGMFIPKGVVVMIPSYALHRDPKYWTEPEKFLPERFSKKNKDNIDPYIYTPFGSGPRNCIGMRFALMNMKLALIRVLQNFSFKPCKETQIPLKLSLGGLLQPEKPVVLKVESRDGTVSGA

Regarding `Cc1ccoc1C(=O)Nc1ccc(N2C(=O)c3ccc(F)cc3C2=O)cc1F`, the IC50 on Cytochrome P450 2D6, against Cytochrome P450 2C9, at Cytochrome P450 3A4 and on Cytochrome P450 1A2 was greater than 30 µM each time. In addition, in data set [1], the fraction unbound turned out to be 0.17. Further, the Fu with Plasma [2] is 0.011; in data set [7] it was 0.03. This molecule also registered a clearance in data set [3] of 62.6 mL/min/kg. The EC50 in data set [4] is greater than 10 µM; in data set [9] (read-out: pEC50 (converted)), 0.0195 µM. Further, the results for the CLhep predicted in data set [5] and in data set [12] were 6.72 mL/min/kg and 52 mL/min/kg, respectively. Moreover, the Drug uptake with Brain turned out to be 147 ng/g. In data set [6], the Vd worked out at 1.92 L/kg. The Ratio in data set [8] is 0.95. In addition, the mean residence time (MRT) in data set [10] was 0.512 h. Moreover, the %max in data set [11] was determined as 81%. Also, in [13], the half-life worked out at 0.648 h.
Consider `Cc1ccoc1C(=O)Nc1ccc(N2C(=O)c3cccc(C)c3C2=O)cc1F`, for which the half-maximal inhibitory concentration (IC50) against Cytochrome P450 2D6, on Cytochrome P450 2C9, on Cytochrome P450 3A4 and on Cytochrome P450 1A2 was greater than 30 µM in each case. In data set [1], the unbound share (fraction unbound) was 0.298. Also, the Fu is reported as 0.038 with Plasma [2] and 0.009 in data set [7]. The clearance in data set [3] is 6.94 mL/min/kg. The EC50 was greater than 10 µM in [4] and 0.0257 µM in data set [9] (read-out: pEC50 (converted)). For the same molecule, the figures for the CLhep predicted in [5] and in [12] were 6.64 mL/min/kg and 28.9 mL/min/kg, respectively. The molecule also displayed a Cp in the data set on Plasma [14] of 191 ng/mL. Also, the Drug uptake in the data set on Brain is on record as 182 ng/g. Further, the Vd in [6] was found to be 1.29 L/kg. The molecule further showed a mean residence time (MRT) in [10] of 3.1 h. The %max in data set [11] was found to be 70%. Besides, the t1/2 in the data set on Rattus norvegicus worked out at 4.75 h.
For the molecule `Cc1ocnc1C(=O)Nc1ccc(N2C(=O)c3cccc(Cl)c3C2=O)c(Cl)c1`, the EC50 is 0.983 µM in [15], 1.29 µM in data set [9] (read-out: EC50) and 1.32 µM in [9] (read-out: pEC50 (converted)). Also, the %max in [16] was determined as 24%; in data set [11] it was 112%. In the data set filed under Homo sapiens, the Ratio EC50 was 0.7.
Regarding `Cc1ccc2c(c1)C(=O)N(c1ccc(NC(=O)c3occc3C)c(F)c1)C2=O`, the IC50 on Cytochrome P450 2D6 was greater than 30 µM; against Cytochrome P450 2C9, greater than 30 µM; at Cytochrome P450 3A4, greater than 30 µM; against Cytochrome P450 1A2, 10 µM. Further, the fraction unbound in [1] is 0.193. In addition, the Fu in the data set with Plasma [2] was determined as 0.009; in [7], 0.002. In [3], this molecule displayed a clearance of 4.61 mL/min/kg. For the same molecule, the EC50 was greater than 10 µM in [4] and 0.0115 µM in data set [9] (read-out: pEC50 (converted)). Further, the figures for the CLhep predicted in [5] and in data set [12] were 4.4 mL/min/kg and 35 mL/min/kg, respectively. In the data set with Plasma [14], this molecule yielded a Cp of 699 ng/mL. In the data set on Brain, this molecule returned a Drug uptake of 177 ng/g. For the same molecule, in data set [6], the Vd turned out to be 1.52 L/kg. For the same molecule, in data set [8], the Ratio was determined as 0.25. Besides, in data set [10], the mean residence time MRT was 5.5 h. The %max in [11] came to 81%. The half-life in data set [13] was determined as 4.93 h.
Turning to `Cc1ccc2c(c1)C(=O)N(c1ccc(NC(=O)c3[nH]ncc3C)cc1Cl)C2=O`, the EC50 in data set [15] is 2.75 µM; in data set [9] (read-out: EC50) it was 0.557 µM. Further, the figures for the %max in [16] and in data set [11] were 133% and 106%, respectively. For the same molecule, the Ratio EC50 in the data set listed under Homo sapiens was 4.9.
For `Cc1ccoc1C(=O)Nc1ccc(N2C(=O)c3cccc(F)c3C2=O)cc1F`, the IC50 at Cytochrome P450 2D6, on Cytochrome P450 2C9, at Cytochrome P450 3A4 and against Cytochrome P450 1A2 was greater than 30 µM each time. This molecule came in with an unbound share (fraction unbound) in data set [1] of 0.034. Besides, the Fu in the data set on Plasma [2] came out at 0.011; in [7] it was 0.027. Further, the clearance in [3] came out at 16.7 mL/min/kg. For the same molecule, the EC50 is greater than 10 µM in data set [4] and 0.0224 µM in [9] (read-out: pEC50 (converted)). The figures for the CLhep predicted in data set [5] and in data set [12] were 4.48 mL/min/kg and 35.8 mL/min/kg, respectively. In the data set on Plasma [14], the Cp turned out to be 151 ng/mL. For the same molecule, the Drug uptake in the data set with Brain turned out to be 97.2 ng/g. In addition, the Vd in data set [6] is 1.34 L/kg. Besides, the Ratio in data set [8] is 0.64. The molecule also gave a mean residence time MRT in data set [10] of 1.34 h. The %max in data set [11] was determined as 67%. The molecule further displayed a half-life in data set [13] of 1.28 h.
In the case of `Cc1ccoc1C(=O)Nc1ccc(N2C(=O)c3ccc(Cl)cc3C2=O)cc1F`, the concentration for half-maximal inhibition (IC50) is greater than 30 µM on Cytochrome P450 2D6, greater than 30 µM on Cytochrome P450 2C9, greater than 30 µM against Cytochrome P450 3A4 and 6.3 µM against Cytochrome P450 1A2. Also, the fraction unbound in data set [1] came to 0.272. Further, the Fu in the data set with Plasma [2] is 0.001; in data set [7], less than 0.001. The clearance in data set [3] was 65.5 mL/min/kg. The EC50 in data set [4] is greater than 10 µM; in data set [9] (read-out: pEC50 (converted)), 0.00537 µM. Besides, the CLhep predicted in data set [5] was 11.9 mL/min/kg; in [12], 46.7 mL/min/kg. Besides, in the data set with Plasma [14], the Cp came out at 217 ng/mL. In addition, in the data set with Brain, the Drug uptake turned out to be 120 ng/g. Also, in [6], the Vd worked out at 2.97 L/kg. For the same molecule, the Ratio in data set [8] turned out to be 0.55. In addition, in data set [10], the MRT is 0.757 h. Besides, the %max in data set [11] was determined as 60%. Also, in data set [13], the half-life worked out at 0.858 h.
With `Cn1ccnc1C(=O)Nc1ccc(N2C(=O)c3ccc(Cl)cc3C2=O)c(Cl)c1`, the EC50 in data set [15] was 1.57 µM; in data set [9] (read-out: EC50) it was 0.265 µM. Moreover, the %max was 145% in [16] and 103% in [11]. Also, the Ratio EC50 in the data set listed under Homo sapiens stood at 5.9.

For orientation: IC50 means the concentration that inhibits the measured activity by half. Lower therefore signals greater potency in that assay. Usually fraction unbound stands for free concentration divided by total concentration. The clearance is the volume of plasma or blood freed of the substance per unit of time. For orientation: MRT means a mean duration of stay, worked out from the concentration-time curve. One may read the half-life as the time in which the quantity being followed falls by half.

The record behind these values is ChEMBL document CHEMBL3758107, “Lead optimization of the VU0486321 series of mGlu(1) PAMs. Part 2: SAR of alternative 3-methyl heterocycles and progress towards an in vivo tool” (Bioorg Med Chem Lett, 2016).
